97 molecules from ChEMBL document CHEMBL4513216, “Probing the Open Global Health Chemical Diversity Library for Multistage-Active Starting Points for Next-Generation Antimalarials” (ACS Infect Dis, 2020) can be followed below.

The series can be described thus: Toxicity liver stage against HepG2, at 10uM. Format: cell-based. Also on record: test concentration 10 uM, cell line HepG2-A16-CD81EGFP. The note with it: human, HepG2-A16-CD81EGFP cells; read-out: INHIBITION
The method in brief:
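Uninfected HepG2-A16-CD81EGFP cells, 3 × 10^3 per well, 1536-well, plated on prespotted compound at 10 μM final, parasite-free screening media added to match infected plates; puromycin 10 μM positive, DMSO 0.5% negative; run in parallel with 48 h PbLuc assay at 37 °C, 5% CO2; viability by CellTiter-Glo luminescence, normalized to controls.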
As for `CCN(CC)C(=O)CSc1sc2c(O)cc(=O)[nH]c2c1C(N)=O`, the cytotoxicity at 10 µM came out at 0.488%.
The same measure for `CCc1cnc2c(c1Nc1ccc3c(c1)OCO3)c(=O)n(C)c(=O)n2C`: 9.06%; for `O=S(=O)(NCC1(O)CCOc2ccccc21)c1ccc(Cl)s1` (configuration not stated): 6.87%; for `COc1cc(C(=O)NCCCc2ccccc2)on1`: -2.1%.
The same measure for `Cc1cc(C)c(S(=O)(=O)Nc2c(C)nc(N(C)C)nc2C)cc1C`: 6.63%.
With `O=C1[C@@H]2CCN(C3CCC3)C[C@@H]2OCCN1Cc1ccncc1` the figure was -135%; with `O=C(c1cnccn1)N1CCc2onc(CN3CCCC3)c2C1`, 8.7%.
On to `CS(=O)(=O)N1Cc2nccn2CC(CN2CCCC2)C1` (configuration not stated), for which the cytotoxicity at 10 µM is -111%.
The same measure for `Cn1cc(CN2CCC3(CCCN(C(=O)c4cnccn4)C3)C2)cn1` (configuration not stated): -131%; for `CCOc1ccccc1C(=O)Oc1cc(=O)n2cccc(C)c2n1`: 22.1%.
Regarding `COc1cccc(C(c2c(C)n[nH]c2O)c2c(C)n[nH]c2O)c1OC`, the cytotoxicity at 10 µM turned out to be 12.4%.
The same measure for `COc1ccccc1C(=O)Nc1c(F)c(C(=O)NC2CCCC2)nn1C`: -10.8%.
With `CCS(=O)(=O)NCCCn1ncc2c(C)cccc21` the figure was 6.8%; with `O=C1CN([C@@H]2CC[C@@H](NS(=O)(=O)c3ccccc3)[C@H]2O)CCN1`, 7.41%; with `CCNC(=O)C1(Cc2cc(-c3ccccc3)no2)CCCN(C(C)C)C1` (configuration not stated), 1.62%.
With `O=C(c1ccc2[nH]nnc2c1)N1C[C@H](O)[C@]2(CCCO2)C1` the figure was 3.42%; with `Cc1oc2c(c1C(=O)N1C[C@H](O)[C@]3(CCCO3)C1)CCCC2`, -0.4%.
Consider `CC(C)(C)OC(=O)N[C@@H]1C[C@@H](O)CN(C(=O)c2cccc(F)c2)C[C@H]1O`, for which the cytotoxicity at 10 µM is 0.187%.
`Cc1cncnc1C1CCN(CC2CC2)CC1`: the cytotoxicity at 10 µM was -1.06%.
The same measure for `NC(=O)c1cn[nH]c1C1CCCN1C(=O)c1cnccn1` (configuration not stated): -6.17%.
With `Cc1ccn(CCNC(=O)C2CCN(S(=O)(=O)c3ccc(F)cc3)C2)n1` (configuration not stated) the figure was -24.5%; with `COc1cccc(CN2CCC3(CC(Nc4ccncn4)C3)C2)c1F` (configuration not stated), 1.69%; with `Cc1cc(C)nc(Nc2cccc(C3CCCN(CCO)C3)n2)n1` (configuration not stated), -12.9%.
As to `Cn1cccc1C(=O)N1CCCCC1c1[nH]ncc1S(C)(=O)=O` (configuration not stated), the cytotoxicity at 10 µM was -4.66%.
The same measure for `Cc1cccc(C(=O)N2CCCCC2c2[nH]ncc2S(C)(=O)=O)c1` (configuration not stated): -7.44%; for `COc1nccc(C(F)(F)F)c1C(=O)O`: 16%.
With `Cc1cc(N(C)C)nc(N2CCCC2c2cc(C)on2)n1` (configuration not stated) the figure was -2.38%.
With `O=C(O)c1ccn(-c2ccccc2NC(=O)c2ccccc2Cl)n1` the figure was -161%.
For `Cc1nc(CN2CCN(CC(O)CN3CCOCC3)CC2)oc1C` (configuration not stated), the cytotoxicity at 10 µM stood at 5.92%.
With `O=C1NCCCCC1NC(=O)C1(c2ccccc2)CCOCC1` (configuration not stated) the figure was -14.2%; with `O=C(NS(=O)(=O)c1cccc(C(F)(F)F)c1)c1cnsn1`, -2.98%; with `Fc1ccc(C2(NCc3ccccc3)CCOCC2)cc1`, -9.91%.
With `Cc1cc(NCCC(=O)NC2CCCC2)nc(-c2ccncc2)n1` the figure was 2.25%.
With `CN(C1CCCCC1)S(=O)(=O)NC1CCCN(c2ncccn2)C1` (configuration not stated) the figure was 3.7%; with `O=C(NCCNC(=O)C1CC1)c1cnc(-c2ccccc2)nc1`, 12.3%.
For `CC(C(=O)N1CCN(Cc2ccncc2)CC1)n1cncn1` (configuration not stated), the cytotoxicity at 10 µM was -4.73%.
With `CCN(CC)c1ncc(CNC2CCc3nc(C)nn3C2)s1` (configuration not stated), the cytotoxicity at 10 µM was 2.78%.
The same measure for `CC(NCc1cccc2c1OCCO2)c1cc2c(cc1Br)OCCO2` (configuration not stated): 3.6%; for `O=S1(=O)CCC(n2cc(CNc3ccccc3Br)cn2)C1` (configuration not stated): -4.9%; for `COCCOCC(=O)NC(C#N)c1cccc(Cl)c1Cl` (configuration not stated): 7.84%.
The same measure for `O=C(CCCc1ccccn1)NCC(O)c1ccccc1Cl` (configuration not stated): -9.08%; for `O=C(Cn1nnc(-c2cc3ccccc3o2)n1)N1CCOCC1`: 7.63%.
Consider `Cc1cccc(N(CCC(N)=O)CC(=O)Nc2cc(Cl)ccc2Cl)c1`, for which the cytotoxicity at 10 µM was determined as 11.3%.
With `Cc1ccc(C(=O)NCCCn2cncn2)c(=O)[nH]1`, the cytotoxicity at 10 µM was -14.4%.
Consider `CC(C)c1nc(/C=C/c2cnn(-c3ccc(Cl)cc3)c2)ncc1C(=O)O`, for which the cytotoxicity at 10 µM is -6.21%.
With `c1cnn(CCNCc2cnc(N3CCOCC3)nc2)c1` the figure was -1.73%; with `CC(C(=O)Nc1cccc(Cl)c1)N1CCN(Cc2ncc[nH]2)CC1` (configuration not stated), -8.64%; with `CC(C)(NC(=O)c1ccc(-c2ccc(F)cc2)s1)C(N)=O`, -4.05%.
As for `CN(C)C(=O)C1CN(Cc2ccc(C#N)cc2F)c2ccccc2O1` (configuration not stated), the cytotoxicity at 10 µM stood at 7.14%.
With `O=C(NCC1(O)CCC1)c1cccc(-n2cccn2)c1` the figure was -2.44%; with `COc1ccc(OC)c(CN(C)c2nc3c(cnn3C)c(=O)[nH]2)c1`, 59.5%; with `O=C1CC(NS(=O)(=O)c2ccccc2)CN1Cc1ccccc1` (configuration not stated), 6.89%.
The same measure for `Cc1nc(CN2CCN(C(=O)COCc3ccccc3)CC2)no1`: -14.1%.
The same measure for `CC(NC(=O)COc1nc(C(C)(C)C)no1)c1ccco1` (configuration not stated): -5.41%.
With `Cn1cc(Br)c(=O)c(NS(=O)(=O)c2cc(F)ccc2Cl)c1`, the cytotoxicity at 10 µM is -11%.
The same measure for `COC[C@@]12CCO[C@@H]1CCN(C(=O)C1CCSCC1)C2`: -104%; for `Cc1cn2c(=O)c(-c3ccnc(N4CCC[C@@H]4CO)n3)cnc2s1`: -9.52%; for `CN1CCC(N(Cc2ccncc2)Cc2nc3c(s2)CCCC3)CC1`: -2.56%.
`Cc1nccn1Cc1nnc(C2CCCN(c3ncccn3)C2)n1C` (configuration not stated): the cytotoxicity at 10 µM was -3.09%.
The same measure for `COc1ccccc1Oc1ncccc1CNC(=O)CN1CCCC1=O`: -4.72%.
Take `CC1=C(CCN2CC[C@@H](N3CCC(O)CC3)[C@H](O)C2)C(C)(C)CCC1`: the cytotoxicity at 10 µM was -4.42%.
The same measure for `CCn1ccnc1CN(C)c1cc(C2CCCNC2)nc(C)n1` (configuration not stated): -2.48%; for `COc1cc(F)c(-n2cnc(CCNC(C)=O)c2)cc1F`: -12.1%; for `Cc1ncc(S(C)(=O)=O)c(N2Cc3ccccc3C2)n1`: -18.3%.
With `Cc1ccccc1CN(CCN(C)C)Cc1ncc[nH]1` the figure was -7.11%; with `O=C(O)C(c1ccc2c(c1)OCCO2)N1CCSCC1` (configuration not stated), 1.38%; with `COC1CCCOC12CCN(C(=O)NCc1ccco1)CC2` (configuration not stated), -15.3%.
With `OC1(CNCCc2csc(-c3cccnc3)n2)CCNC1` (configuration not stated), the cytotoxicity at 10 µM is 2.76%.
The same measure for `CCn1nc(C)c(CN(CCOC)Cc2ccccn2)c1C`: 9.77%; for `CCc1c(C)sc2ncnc(N3CCN(C4CCOCC4)CC3)c12`: 8.48%; for `CSc1ccccc1CC1CCCS(=O)(=O)C1` (configuration not stated): 2.26%.
The same measure for `CCN1CCC(Cn2ccc3ccc(C(=O)OC)cc3c2=O)C1` (configuration not stated): -9.09%.
With `CC[C@@H](c1ccccc1)n1c(CN)n[nH]c1=O` the figure was -4.34%.
Turning to `Cc1ccc(F)c(OC2(C(=O)O)CCN(C(=O)c3ccccc3)CC2)c1`, the cytotoxicity at 10 µM was 4.2%.
With `Cc1nn(C)c(C)c1-c1ccnc(N(C)Cc2noc(C(C)C)n2)n1` the figure was 26.4%; with `Cc1ccc(-c2ccc(Cl)nn2)cc1S(=O)(=O)N1CCOCC1`, -4.26%.
`COc1ccc(CC2(CO)CCN(c3cc(C(N)=O)ccn3)CC2)cc1`: the cytotoxicity at 10 µM is -2.41%.
With `CCCc1c(C2CCOC(C)(C)C2)nc(N)c(C#N)c1-c1cnn(C)c1` (configuration not stated) the figure was -3.22%; with `COc1ccc(OCCN2CCCN(Cc3noc(C)n3)CC2)cc1`, -6.12%.
The same measure for `CC(C)Oc1ccc(C(=O)N2CCCC2c2cnn(C)c2)cn1` (configuration not stated): -6.37%; for `CN(CC(=O)Nc1ccncc1)C1CCCN(c2cccnn2)C1` (configuration not stated): -3.44%.
The same measure for `Cc1nc(C)c(C(=O)NCCn2nc3ccccn3c2=O)s1`: -2.51%.
For `CCc1nc2n(n1)CC(NCc1nc(-c3ccccn3)no1)CC2` (configuration not stated), the cytotoxicity at 10 µM was -3.45%.
The same measure for `Cc1noc(C)c1S(=O)(=O)NC(=O)COc1ccc(C(C)C)cc1`: 2.1%; for `Cc1cnn(CC2CCCCN2Cc2cc(C)no2)c1` (configuration not stated): -9.21%.
With `COc1cccc(CCC(=O)N2CCN(CC(C)(C)O)CC2)c1` the figure was -8.39%; with `CC(C)(C)c1nc(CN2CCCC(Cn3cncn3)C2)no1` (configuration not stated), -0.0792%.
For the molecule `CCc1nc(CC(=O)N2CCN(c3cnccn3)CC2)cs1`, the cytotoxicity at 10 µM turned out to be 1.97%.
With `CCn1c(C)nnc1CN(C)C1CCN(CCCOC)C1` (configuration not stated) the figure was 4.19%.
With `Cc1oc(-c2ccco2)nc1CC(=O)N1CCC(C(O)C(F)(F)F)CC1` (configuration not stated) the figure was -5.25%; with `O=C1CC2(CCCNC2)C(=O)N1Cc1ccc(F)cc1` (configuration not stated), 1.65%; with `Cc1nc(NC(=O)C2(C)CN(C)CCO2)sc1C` (configuration not stated), 2.44%.
With `CN1C[C@@H](C(=O)N(C)C)[C@@]2(CCc3ccccc3C(=O)N2)C1` the figure was 1.2%.
In the case of `CC(C)N1CCc2onc(Cn3cccc3)c2C1`, the cytotoxicity at 10 µM was 7.55%.
With `Cc1ccc(N2CC[C@@H]3O[C@@H](COCc4cccnc4)CC[C@@H]32)nn1` the figure was 8.37%.
The same measure for `CS(=O)(=O)N[C@H]1CCO[C@]2(CCN(C(=O)c3ccccn3)C2)C1`: -73.3%.
With `Cn1ccnc1CN1CCC2(CC(=O)N(c3ccc4c(c3)OCO4)C2)C1` (configuration not stated) the figure was -79.8%.
